IC50 data for 5 compounds are collected here from ChEMBL document CHEMBL1157262, “A pyrimidine-beta-carboline and other alkaloids from Annona foetida with antileishmanial activity” (J Nat Prod, 2006).

As usually defined, the IC50 is the point on the concentration scale where inhibition reaches its midpoint. Read a high IC50 as weaker potency.

Where only a bound is given, the exact number is not on record here.

Experiment [1] has as its system Leishmania braziliensis. The experiment is described as follows: Antileishmanial activity against Leishmania braziliensis MHOM/BR/95/IOCL-2033 promastigotes after 24 hrs. In kind it is functional, organism-based. The essentials: (§1)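 Promastigotes grown in Schneider's Drosophila medium with 20% (v/v) heat-inactivated FCS, harvested late-log; log-phase cells at 4.0 × 10⁶ cells/mL in 96-well trays, 26 °C, 95% air/5% CO₂. Compounds in DMSO, 160–0.16 μg/mL, triplicate per concentration. Viability counted by Neubauer chamber after 24 h; IC50 = concentration inhibiting growth 50%. Pentamidine positive control.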

The test system of experiment [2] is Leishmania guyanensis. The experiment is described as follows: Antileishmanial activity against Leishmania guyanensis MHOM/BR/95/IOCL-2092 promastigotes after 24 hrs. In kind it is functional, organism-based. The essentials: as §1

As to `Nc1nccc(-c2nccc3c4ccccc4n(O)c23)n1`, the IC50 in experiment [1] was 253 µM; in experiment [2], 438 µM.
`Nc1nccc(-c2nccc3c2[nH]c2ccccc23)n1` [ANNOMONTINE]: the IC50 in experiment [1] is 34.8 µM; in experiment [2], greater than 613 µM.
On to `COc1c(OC)c2c3c(nccc3c1OC)C(=O)c1ccccc1-2` [HOMOMOSCHATOLINE], for which the figures for the IC50 in experiment [1] and in experiment [2] were 321 µM and 104 µM, respectively.
For `O=C1c2ccccc2-c2c3c(cc4ccnc1c24)OCO3` [LIRIODENINE], in that order: 58.5 µM and 21.5 µM.
In the same order, the values of `N=C(N)c1ccc(OCCCCCOc2ccc(C(=N)N)cc2)cc1` [PENTAMIDINE] are 2.9 µM and 0.9 µM.
